Reference: ChEMBL document CHEMBL3745670, “Synthesis and biological evaluation of novel lipoamino acid derivatives” (Bioorg Med Chem Lett, 2016)
≈ marks a conversion by molar mass, not a printed value. Each block holds one compound with its values, some of them ahead of it.

Experiments:
[1] = tested on: HepG2; assay: Cytotoxicity against human HepG2 cells by MTT assay; assay type: functional, cell-based
[2] = Cytotoxicity against human SKOV3 cells by MTT assay; assay type: functional, cell-based; conditions: SK-OV-3
[3] = tested on: MDA-MB-231; assay: Cytotoxicity against human MDA-MB-231 cells by MTT assay; assay type: functional, cell-based
[4] = tested on: Raoultella planticola; assay: Antibacterial activity against Klebsiella planticola MTCC 530 after 24 hrs by well diffusion assay; assay type: functional; conditions: MTCC 530, 24 h
[5] = tested on: Bacillus subtilis; assay: Antibacterial activity against Bacillus subtilis MTCC 121 after 24 hrs by well diffusion assay; assay type: functional; conditions: MTCC 121, 24 h
[6] = tested on: Micrococcus luteus; assay: Antibacterial activity against Micrococcus luteus MTCC 2470 after 24 hrs by well diffusion assay; assay type: functional; conditions: MTCC 2470, 24 h
[7] = tested on: Staphylococcus aureus; assay: Antibacterial activity against Staphylococcus aureus MLS-16 MTCC 2940 after 24 hrs by well diffusion assay; assay type: functional; conditions: MLS-16 MTCC 2940, 24 h
[8] = tested on: Staphylococcus aureus; assay: Antibacterial activity against Staphylococcus aureus MTCC 96 after 24 hrs by well diffusion assay; assay type: functional; conditions: MTCC 96, 24 h
[9] = tested on: Pseudomonas aeruginosa; assay: Antibacterial activity against Pseudomonas aeruginosa MTCC 2453 after 24 hrs by well diffusion assay; assay type: functional; conditions: MTCC 2453, 24 h
[10] = tested on: Escherichia coli; assay: Antibacterial activity against Escherichia coli MTCC 739 after 24 hrs by well diffusion assay; assay type: functional; conditions: MTCC 739, 24 h
[11] = Cytotoxicity against human DU145 cells by MTT assay; assay type: functional, cell-based; conditions: DU-145
[12] = tested on: Candida albicans; assay: Antifungal activity against Candida albicans MTCC 3017 after 24 hrs by well diffusion assay; assay type: functional; conditions: MTCC 3017, 24 h
Method in brief: (§1)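 Well diffusion screen against Candida and related fungal strains. Read-out is MIC in µg/mL, with miconazole as the reference drug.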

[13] = tested on: Bacillus subtilis; assay: Bactericidal activity against Bacillus subtilis MTCC 121 after 24 hrs by well diffusion assay; assay type: functional; conditions: MTCC 121, 24 h
Method in brief: (§2)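 Minimum bactericidal concentration was determined on four Gram-positive strains, for the compounds active in the preliminary antibacterial screen.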

[14] = tested on: Micrococcus luteus; assay: Bactericidal activity against Micrococcus luteus MTCC 2470 after 24 hrs; assay type: functional; conditions: MTCC 2470, 24 h; method in brief: as §2
[15] = tested on: Bacillus subtilis; assay: Antibiofilm activity against Bacillus subtilis MTCC 121 after 24 hrs by well diffusion assay by crystal violet staining based method; assay type: functional, organism-based; conditions: MTCC 121, 24 h
Method in brief: (§3)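 Biofilm inhibition was tested on the four Gram-positive strains, using crystal violet staining.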

[16] = tested on: Micrococcus luteus; assay: Antibiofilm activity against Micrococcus luteus MTCC 2470 after 24 hrs by crystal violet staining based method; assay type: functional, organism-based; conditions: MTCC 2470, 24 h; method in brief: as §3
[17] = tested on: Staphylococcus aureus; assay: Bactericidal activity against Staphylococcus aureus MTCC 96 after 24 hrs; assay type: functional; conditions: MTCC 96, 24 h; method in brief: as §2
[18] = tested on: Staphylococcus aureus; assay: Bactericidal activity against Staphylococcus aureus MLS-16 MTCC 2940 after 24 hrs; assay type: functional; conditions: MLS-16 MTCC 2940, 24 h; method in brief: as §2
[19] = tested on: Candida parapsilosis; assay: Inhibition of ergosterol biosynthesis in Candida parapsilosis MTCC 1744 assessed as mean ergosterol content at 8 ug/ml after 20 hrs by spectrophotometric analysis (Rvb=1.62 +/- 0.08 ug/ml); assay type: functional
[20] = tested on: Pichia sporocuriosa; assay: Antifungal activity against Issatchenkia hanoiensis MTCC 4755 after 24 hrs by well diffusion assay; assay type: functional; conditions: MTCC 4755, 24 h; method in brief: as §1
[21] = tested on: Candida albicans; assay: Antifungal activity against Candida albicans MTCC 4748 after 24 hrs by well diffusion assay; assay type: functional; conditions: MTCC 4748, 24 h; method in brief: as §1
[22] = tested on: [Candida] aaseri; assay: Antifungal activity against Candida aaseri MTCC 1962 after 24 hrs by well diffusion assay; assay type: functional; conditions: Yamadazyma aaseri, MTCC 1962, 24 h; method in brief: as §1
[23] = tested on: Candida albicans; assay: Antifungal activity against Candida albicans MTCC 7315 after 24 hrs by well diffusion assay; assay type: functional; conditions: MTCC 7315, 24 h; method in brief: as §1
[24] = tested on: Candida albicans; assay: Antifungal activity against Candida albicans MTCC 183 after 24 hrs by well diffusion assay; assay type: functional; conditions: MTCC 183, 24 h; method in brief: as §1
[25] = tested on: Candida albicans; assay: Antifungal activity against Candida albicans MTCC 227 after 24 hrs by well diffusion assay; assay type: functional; conditions: MTCC 227, 24 h; method in brief: as §1
[26] = tested on: Staphylococcus aureus; assay: Antibiofilm activity against Staphylococcus aureus MLS-16 MTCC 2940 after 24 hrs by crystal violet staining based method; assay type: functional, organism-based; conditions: MLS-16 MTCC 2940, 24 h; method in brief: as §3
[27] = tested on: Candida parapsilosis; assay: Inhibition of ergosterol biosynthesis in Candida parapsilosis MTCC 1744 assessed as mean ergosterol content at 16 ug/ml after 20 hrs by spectrophotometric analysis (Rvb=1.62 +/- 0.08 ug/ml); assay type: functional
[28] = tested on: Pichia kudriavzevii; assay: Antifungal activity against Pichia kudriavzevii MTCC 3020 after 24 hrs by well diffusion assay; assay type: functional; conditions: MTCC 3020, 24 h; method in brief: as §1
[29] = tested on: Candida parapsilosis; assay: Inhibition of ergosterol biosynthesis in Candida parapsilosis MTCC 1744 assessed as mean ergosterol content at 4 ug/ml after 20 hrs by spectrophotometric analysis (Rvb=1.62 +/- 0.08 ug/ml); assay type: functional
[30] = tested on: Staphylococcus aureus; assay: Antibiofilm activity against Staphylococcus aureus MTCC 96 after 24 hrs by crystal violet staining based method; assay type: functional, organism-based; conditions: MTCC 96, 24 h; method in brief: as §3
[31] = tested on: Candida parapsilosis; assay: Antifungal activity against Candida parapsilosis MTCC 1744 after 24 hrs by well diffusion assay; assay type: functional; conditions: Lodderomyces parapsilosis, MTCC 1744, 24 h; method in brief: as §1
[32] = tested on: Candida parapsilosis; assay: Inhibition of ergosterol biosynthesis in Candida parapsilosis MTCC 1744 assessed as mean ergosterol content at 2 ug/ml after 20 hrs by spectrophotometric analysis (Rvb=1.62 +/- 0.08 ug/ml); assay type: functional
[33] = tested on: Candida albicans; assay: Antifungal activity against Candida albicans MTCC 3958 after 24 hrs by well diffusion assay; assay type: functional; conditions: MTCC 3958, 24 h; method in brief: as §1
[34] = tested on: Nakaseomyces glabratus; assay: Antifungal activity against Candida glabrata MTCC 3019 after 24 hrs by well diffusion assay; assay type: functional; conditions: MTCC 3019, 24 h; method in brief: as §1
[35] = tested on: Candida albicans; assay: Antifungal activity against Candida albicans MTCC 1637 after 24 hrs by well diffusion assay; assay type: functional; conditions: MTCC 1637, 24 h; method in brief: as §1
[36] = tested on: Candida albicans; assay: Antifungal activity against Candida albicans MTCC 854 after 24 hrs by well diffusion assay; assay type: functional; conditions: MTCC 854, 24 h; method in brief: as §1
[37] = tested on: Candida albicans; assay: Antifungal activity against Candida albicans MTCC 3018 after 24 hrs by well diffusion assay; assay type: functional; conditions: MTCC 3018, 24 h; method in brief: as §1

SMILES: COc1cccc2c1C(=O)c1c(O)c3c(c(O)c1C2=O)C[C@@](O)(C(=O)CO)C[C@@H]3O[C@H]1C[C@H](N)[C@H](O)[C@H](C)O1 [DOXORUBICIN]
- IC50 [1]: 0.8 µM
- IC50 [2]: 0.8 µM
- IC50 [3]: 0.7 µM

- MIC [5]: > 125 µg/mL
- MIC [6]: > 125 µg/mL
- MIC [7]: > 125 µg/mL
- MIC [8]: > 125 µg/mL
- MIC [9]: > 125 µg/mL
- MIC [10]: > 125 µg/mL
- MIC [12]: > 125 µg/mL
SMILES: CCCCCCCCC(CCCCCCCCC(=O)OC)SCC(=O)N[C@@H](Cc1ccccc1)C(=O)OC (stereo partly specified)
- MIC [4]: > 125 µg/mL
- IC50 [1]: 33.6 µM
- IC50 [2]: 42.5 µM
- IC50 [3]: 38.6 µM
- IC50 [11]: 49.1 µM

- MIC [5]: 3.9 µg/mL (≈ 7.42 µM)
- MIC [6]: 3.9 µg/mL (≈ 7.42 µM)
- MIC [7]: > 125 µg/mL
- MIC [8]: > 125 µg/mL
- MIC [9]: > 125 µg/mL
- MIC [10]: > 125 µg/mL
- IC50 [15]: 1.9 µM
- IC50 [16]: 2.1 µM
- MIC [12]: > 125 µg/mL
SMILES: CCCCCCCCC(CCCCCCCCC(=O)OC)SCC(=O)N[C@H](C(=O)OC)c1c[nH]cn1 (stereo partly specified)
- MIC [4]: > 125 µg/mL
- MBC [13]: 3.9 µg/mL (≈ 7.42 µM)
- MBC [14]: 7.8 µg/mL (≈ 14.8 µM)

SMILES: O=C(O)c1cn(C2CC2)c2cc(N3CCNCC3)c(F)cc2c1=O [CIPROFLOXACIN]
- MIC [4]: 0.9 µg/mL (≈ 2.72 µM)
- MIC [5]: 0.9 µg/mL (≈ 2.72 µM)
- MIC [6]: 0.9 µg/mL (≈ 2.72 µM)
- MIC [7]: 0.9 µg/mL (≈ 2.72 µM)
- MIC [8]: 0.9 µg/mL (≈ 2.72 µM)
- MBC [13]: 1.9 µg/mL (≈ 5.73 µM)
- MIC [9]: 0.9 µg/mL (≈ 2.72 µM)
- MBC [17]: 1.9 µg/mL (≈ 5.73 µM)
- MBC [14]: 0.9 µg/mL (≈ 2.72 µM)
- MIC [10]: 0.9 µg/mL (≈ 2.72 µM)
- MBC [18]: 1.9 µg/mL (≈ 5.73 µM)
- IC50 [15]: 0.5 µM
- IC50 [16]: 0.5 µM
- MIC [12]: > 125 µg/mL

- MIC [20]: 15.6 µg/mL (≈ 32.9 µM)
- MIC [21]: 15.6 µg/mL (≈ 32.9 µM)
- MIC [22]: 15.6 µg/mL (≈ 32.9 µM)
- MIC [5]: 3.9 µg/mL (≈ 8.23 µM)
- MIC [6]: 7.8 µg/mL (≈ 16.5 µM)
- MIC [23]: 15.6 µg/mL (≈ 32.9 µM)
- MIC [7]: 7.8 µg/mL (≈ 16.5 µM)
- MIC [24]: 7.8 µg/mL (≈ 16.5 µM)
- MIC [25]: 15.6 µg/mL (≈ 32.9 µM)
- MIC [8]: 15.6 µg/mL (≈ 32.9 µM)
- MIC [9]: > 125 µg/mL
- IC50 [26]: 3.2 µM
- MIC [28]: 15.6 µg/mL (≈ 32.9 µM)
- IC50 [30]: 9.3 µM
- MIC [10]: > 125 µg/mL
- MIC [31]: 7.8 µg/mL (≈ 16.5 µM)
- IC50 [15]: 2.8 µM
- IC50 [16]: 4.1 µM
- MIC [12]: 7.8 µg/mL (≈ 16.5 µM)
- MIC [33]: 7.8 µg/mL (≈ 16.5 µM)
- MIC [34]: 31.2 µg/mL (≈ 65.9 µM)
- MIC [35]: 31.2 µg/mL (≈ 65.9 µM)
- MIC [36]: 31.2 µg/mL (≈ 65.9 µM)
- MIC [37]: 15.6 µg/mL (≈ 32.9 µM)
SMILES: CCCCCCCCC(CCCCCCCCC(=O)OC)SCC(=O)N[C@@H](C)C(=O)OC (stereo partly specified)
- Activity [19]: 0.38 µg/mL
- MFC [20]: 31.2 µg/mL (≈ 65.9 µM)
- MFC [21]: 15.6 µg/mL (≈ 32.9 µM)
- MFC [22]: 31.2 µg/mL (≈ 65.9 µM)
- MIC [4]: > 125 µg/mL
- MFC [23]: 31.2 µg/mL (≈ 65.9 µM)
- MFC [24]: 15.6 µg/mL (≈ 32.9 µM)
- MFC [25]: 31.2 µg/mL (≈ 65.9 µM)
- MBC [13]: 7.8 µg/mL (≈ 16.5 µM)
- Activity [27]: 0.11 µg/mL
- IC50 [1]: 102 µM
- MBC [17]: 31.2 µg/mL (≈ 65.9 µM)
- MFC [28]: 15.6 µg/mL (≈ 32.9 µM)
- MBC [14]: 7.8 µg/mL (≈ 16.5 µM)
- Activity [29]: 0.63 µg/mL
- MFC [31]: 7.8 µg/mL (≈ 16.5 µM)
- IC50 [2]: 114 µM
- MBC [18]: 15.6 µg/mL (≈ 32.9 µM)
- IC50 [3]: 98.7 µM
- IC50 [11]: 154 µM
- Activity [32]: 1.41 µg/mL
- MFC [33]: 15.6 µg/mL (≈ 32.9 µM)
- MFC [34]: 31.2 µg/mL (≈ 65.9 µM)
- MFC [35]: 31.2 µg/mL (≈ 65.9 µM)
- MFC [36]: 62.5 µg/mL (≈ 132 µM)
- MFC [37]: 31.2 µg/mL (≈ 65.9 µM)
